Results published in ChEMBL document CHEMBL5029150, “Controlling Intramolecular Interactions in the Design of Selective, High-Affinity Ligands for the CREBBP Bromodomain” (J Med Chem, 2021).
Calls of active or inactive are those of the source. The rule behind the calls is not given here.

What was measured:
[1] = target: T1, CREB-binding protein/Histone acetyltransferase p300 (Homo sapiens) (UniProt Q09472+Q92793); experiment: Inhibition of CREBBP/EP300 in human HCT-116 cells assessed as reduction in c-Myc mRNA expression at 10 uM by Q-PCR analysis; type: cell-based
[2] = target: T1, CREB-binding protein/Histone acetyltransferase p300 (Homo sapiens); experiment: Inhibition of CREBBP/EP300 in human HCT-116 cells assessed as reduction in H3K27Ac at 10 uM for 6 hrs by Western blot analysis; type: cell-based
Method in brief: (§1)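 HCT116 human colorectal cancer cells were exposed to ligand at 10 μM for 6, 16 or 24 h. c-Myc, H3K18Ac and H3K27Ac levels were read by western blot, with acetylation marks expressed relative to the t = 0 level.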

[3] = target: T1, CREB-binding protein/Histone acetyltransferase p300 (Homo sapiens); experiment: Inhibition of CREBBP/EP300 in human HCT-116 cells assessed as reduction in H3K18Ac at 10 uM for 24 hrs by Western blot analysis; type: cell-based; method in brief: as §1
[4] = target: Bromodomain-containing protein 4 (Homo sapiens, UniProt O60885); experiment: Binding affinity to human BRD4 bromodomain 1 assessed as dissociation constant by ITC assay
[5] = target: T1, CREB-binding protein/Histone acetyltransferase p300 (Homo sapiens); experiment: Inhibition of CREBBP/EP300 in human HCT-116 cells assessed as reduction in c-Myc protein expression at 10 uM for 6 hrs by Western blot analysis; type: cell-based; method in brief: as §1
[6] = target: T1, CREB-binding protein/Histone acetyltransferase p300 (Homo sapiens); experiment: Inhibition of CREBBP/EP300 in human HCT-116 cells assessed as reduction in H3K18Ac at 10 uM for 6 hrs by Western blot analysis; type: cell-based; method in brief: as §1
[7] = target: T1, CREB-binding protein/Histone acetyltransferase p300 (Homo sapiens); experiment: Inhibition of CREBBP/EP300 in human HCT-116 cells assessed as reduction in H3K27Ac at 10 uM for 24 hrs by Western blot analysis; type: cell-based; method in brief: as §1
CREB-binding protein = CREB-binding protein (Homo sapiens, UniProt Q92793); experiment: Binding affinity to human CREBBP bromodomain expressed in Escherichia coli BL21 (DE3)-RIL assessed as dissociation constant by ITC assay
[8] = target: T1, CREB-binding protein/Histone acetyltransferase p300 (Homo sapiens); experiment: Inhibition of CREBBP/EP300 in human HCT-116 cells assessed as reduction in c-Myc expression at 10 uM for 24 hrs by Western blot analysis; type: cell-based; method in brief: as §1

T1 sequence (Q09472 whole entry, looked up): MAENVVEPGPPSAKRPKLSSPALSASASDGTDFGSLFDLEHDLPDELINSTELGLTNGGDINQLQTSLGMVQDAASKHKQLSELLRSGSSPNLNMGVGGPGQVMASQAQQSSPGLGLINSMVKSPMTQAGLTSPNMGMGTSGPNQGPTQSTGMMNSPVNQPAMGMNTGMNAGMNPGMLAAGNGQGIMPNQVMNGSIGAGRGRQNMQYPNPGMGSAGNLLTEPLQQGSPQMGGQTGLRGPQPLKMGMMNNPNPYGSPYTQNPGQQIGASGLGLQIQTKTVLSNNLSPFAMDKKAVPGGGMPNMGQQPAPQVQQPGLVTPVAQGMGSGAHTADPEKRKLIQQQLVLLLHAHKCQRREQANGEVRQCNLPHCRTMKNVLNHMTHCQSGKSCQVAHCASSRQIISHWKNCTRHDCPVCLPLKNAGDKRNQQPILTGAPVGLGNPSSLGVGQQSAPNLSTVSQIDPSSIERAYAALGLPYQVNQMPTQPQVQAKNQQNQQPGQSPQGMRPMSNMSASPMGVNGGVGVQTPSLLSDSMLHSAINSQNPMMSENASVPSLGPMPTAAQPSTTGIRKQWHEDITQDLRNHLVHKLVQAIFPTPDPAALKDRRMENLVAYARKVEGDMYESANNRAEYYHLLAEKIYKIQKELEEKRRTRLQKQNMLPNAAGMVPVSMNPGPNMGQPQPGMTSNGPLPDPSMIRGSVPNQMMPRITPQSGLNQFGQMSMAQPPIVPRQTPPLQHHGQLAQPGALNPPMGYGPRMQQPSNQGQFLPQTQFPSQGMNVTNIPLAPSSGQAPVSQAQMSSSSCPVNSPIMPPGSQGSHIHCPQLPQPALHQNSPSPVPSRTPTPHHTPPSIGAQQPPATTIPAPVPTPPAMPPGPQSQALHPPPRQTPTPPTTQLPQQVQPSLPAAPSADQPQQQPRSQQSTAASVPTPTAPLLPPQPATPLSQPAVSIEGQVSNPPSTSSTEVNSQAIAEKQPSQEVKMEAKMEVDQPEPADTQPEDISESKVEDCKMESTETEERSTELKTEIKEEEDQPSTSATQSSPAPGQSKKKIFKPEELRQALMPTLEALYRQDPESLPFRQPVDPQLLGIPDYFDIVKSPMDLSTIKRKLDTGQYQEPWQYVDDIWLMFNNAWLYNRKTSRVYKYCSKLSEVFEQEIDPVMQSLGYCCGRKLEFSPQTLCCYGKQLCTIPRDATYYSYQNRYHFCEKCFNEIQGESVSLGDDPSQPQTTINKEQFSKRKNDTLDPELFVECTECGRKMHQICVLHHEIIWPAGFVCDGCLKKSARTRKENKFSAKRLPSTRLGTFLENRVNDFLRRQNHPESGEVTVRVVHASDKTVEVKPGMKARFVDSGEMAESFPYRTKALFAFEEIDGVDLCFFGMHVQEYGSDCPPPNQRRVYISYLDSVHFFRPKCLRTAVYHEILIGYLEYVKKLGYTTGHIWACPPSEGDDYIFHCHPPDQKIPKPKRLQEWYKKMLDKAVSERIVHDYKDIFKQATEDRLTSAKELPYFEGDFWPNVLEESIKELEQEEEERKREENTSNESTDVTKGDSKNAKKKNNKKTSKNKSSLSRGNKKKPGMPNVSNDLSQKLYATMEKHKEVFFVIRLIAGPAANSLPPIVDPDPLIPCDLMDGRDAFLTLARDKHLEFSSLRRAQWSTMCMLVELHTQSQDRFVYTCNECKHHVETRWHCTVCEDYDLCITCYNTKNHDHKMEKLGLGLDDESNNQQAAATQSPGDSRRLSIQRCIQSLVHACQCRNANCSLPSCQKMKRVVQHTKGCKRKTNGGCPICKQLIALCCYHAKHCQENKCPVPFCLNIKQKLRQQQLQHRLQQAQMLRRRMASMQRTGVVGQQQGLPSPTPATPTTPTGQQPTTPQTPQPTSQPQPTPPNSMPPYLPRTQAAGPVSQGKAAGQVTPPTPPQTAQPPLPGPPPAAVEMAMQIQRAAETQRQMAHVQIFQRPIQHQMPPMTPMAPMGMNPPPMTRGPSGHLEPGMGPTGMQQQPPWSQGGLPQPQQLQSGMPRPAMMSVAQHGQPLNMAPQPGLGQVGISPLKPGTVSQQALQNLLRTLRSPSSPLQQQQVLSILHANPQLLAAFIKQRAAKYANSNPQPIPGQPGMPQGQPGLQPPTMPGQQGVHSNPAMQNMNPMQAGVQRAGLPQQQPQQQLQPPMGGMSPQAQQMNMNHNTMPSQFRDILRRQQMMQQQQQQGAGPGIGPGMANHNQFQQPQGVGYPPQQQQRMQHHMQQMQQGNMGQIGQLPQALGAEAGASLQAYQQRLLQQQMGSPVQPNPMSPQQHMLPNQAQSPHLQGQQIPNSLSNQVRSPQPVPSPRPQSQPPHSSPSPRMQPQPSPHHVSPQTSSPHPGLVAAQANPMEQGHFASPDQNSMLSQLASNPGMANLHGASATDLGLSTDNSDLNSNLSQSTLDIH
T1 sequence (Q92793 whole entry, looked up): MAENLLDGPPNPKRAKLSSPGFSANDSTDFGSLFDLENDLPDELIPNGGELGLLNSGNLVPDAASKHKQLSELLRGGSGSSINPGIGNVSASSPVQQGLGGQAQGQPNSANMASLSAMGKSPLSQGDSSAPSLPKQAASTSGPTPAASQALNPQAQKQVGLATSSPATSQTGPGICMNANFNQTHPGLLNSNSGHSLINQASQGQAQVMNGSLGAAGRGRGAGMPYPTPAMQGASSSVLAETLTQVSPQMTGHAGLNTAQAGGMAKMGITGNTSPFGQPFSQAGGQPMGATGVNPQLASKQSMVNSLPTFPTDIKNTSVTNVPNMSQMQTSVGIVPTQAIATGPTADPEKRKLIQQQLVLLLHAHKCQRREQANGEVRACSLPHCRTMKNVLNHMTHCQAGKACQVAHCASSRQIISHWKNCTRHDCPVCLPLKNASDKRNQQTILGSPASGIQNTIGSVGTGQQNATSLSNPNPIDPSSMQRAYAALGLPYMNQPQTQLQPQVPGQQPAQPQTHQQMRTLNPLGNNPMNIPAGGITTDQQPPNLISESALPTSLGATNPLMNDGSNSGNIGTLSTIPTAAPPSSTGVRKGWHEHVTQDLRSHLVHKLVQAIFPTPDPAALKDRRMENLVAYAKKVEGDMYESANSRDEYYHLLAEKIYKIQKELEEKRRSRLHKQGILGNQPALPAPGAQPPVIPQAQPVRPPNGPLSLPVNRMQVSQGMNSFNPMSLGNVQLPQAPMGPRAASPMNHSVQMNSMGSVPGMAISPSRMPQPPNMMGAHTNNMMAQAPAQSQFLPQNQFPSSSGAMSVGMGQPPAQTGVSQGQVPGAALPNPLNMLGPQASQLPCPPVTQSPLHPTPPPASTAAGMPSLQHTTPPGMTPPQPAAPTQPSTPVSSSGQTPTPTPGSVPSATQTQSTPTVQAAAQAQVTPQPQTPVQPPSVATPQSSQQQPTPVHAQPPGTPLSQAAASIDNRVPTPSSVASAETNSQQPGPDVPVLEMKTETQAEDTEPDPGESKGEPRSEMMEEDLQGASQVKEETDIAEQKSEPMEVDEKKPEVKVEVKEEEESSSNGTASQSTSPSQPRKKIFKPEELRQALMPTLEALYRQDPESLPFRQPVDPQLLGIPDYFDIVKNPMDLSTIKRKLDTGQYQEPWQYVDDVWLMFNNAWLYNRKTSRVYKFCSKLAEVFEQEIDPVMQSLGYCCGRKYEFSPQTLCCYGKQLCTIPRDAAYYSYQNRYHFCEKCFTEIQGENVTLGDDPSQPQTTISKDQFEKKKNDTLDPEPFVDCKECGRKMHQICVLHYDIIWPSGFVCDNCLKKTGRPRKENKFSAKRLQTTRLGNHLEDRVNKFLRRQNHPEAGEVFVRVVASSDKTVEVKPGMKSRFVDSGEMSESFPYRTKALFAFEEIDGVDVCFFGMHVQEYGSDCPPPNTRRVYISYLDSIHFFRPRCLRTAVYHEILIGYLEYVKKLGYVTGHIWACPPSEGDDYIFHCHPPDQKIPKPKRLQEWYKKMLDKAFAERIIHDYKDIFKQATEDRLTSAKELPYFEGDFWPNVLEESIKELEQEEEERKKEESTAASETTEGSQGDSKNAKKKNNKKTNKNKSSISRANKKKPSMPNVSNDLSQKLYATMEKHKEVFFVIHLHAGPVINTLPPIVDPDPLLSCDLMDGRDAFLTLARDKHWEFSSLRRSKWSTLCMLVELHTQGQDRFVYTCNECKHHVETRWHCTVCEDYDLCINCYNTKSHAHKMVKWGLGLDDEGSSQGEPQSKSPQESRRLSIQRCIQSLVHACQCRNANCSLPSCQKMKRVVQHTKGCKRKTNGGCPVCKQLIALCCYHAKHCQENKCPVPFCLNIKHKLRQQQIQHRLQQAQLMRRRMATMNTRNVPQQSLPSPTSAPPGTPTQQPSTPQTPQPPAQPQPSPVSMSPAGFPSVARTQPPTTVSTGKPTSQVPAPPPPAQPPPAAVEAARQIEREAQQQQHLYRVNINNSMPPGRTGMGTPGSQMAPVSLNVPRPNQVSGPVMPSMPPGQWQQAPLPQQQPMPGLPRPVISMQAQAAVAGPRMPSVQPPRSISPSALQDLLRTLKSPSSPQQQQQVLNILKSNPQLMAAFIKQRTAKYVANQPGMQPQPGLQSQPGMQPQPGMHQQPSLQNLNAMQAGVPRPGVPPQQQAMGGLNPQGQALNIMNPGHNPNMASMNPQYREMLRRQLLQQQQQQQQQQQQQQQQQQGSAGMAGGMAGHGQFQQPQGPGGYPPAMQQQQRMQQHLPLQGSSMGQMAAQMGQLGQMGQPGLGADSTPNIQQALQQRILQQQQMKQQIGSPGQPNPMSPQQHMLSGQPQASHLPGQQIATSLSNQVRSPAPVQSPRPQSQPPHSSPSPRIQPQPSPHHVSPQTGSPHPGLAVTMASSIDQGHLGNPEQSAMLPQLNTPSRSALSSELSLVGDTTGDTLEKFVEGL
CREB-binding protein, sequence (Q92793 whole entry): as the sequence (Q92793 whole entry, looked up) above

inhibition [1] | inhibition [2] | inhibition [3] | Kd [4] | inhibition [5] | inhibition [6] | inhibition [7] | Kd (CREB-binding protein) | inhibition [8] | Compound
Active | 70% | 30% | Not Active | Active | 70% | 30% | – | – | COc1ccc2c(c1)N(CCC/C=C/c1cccc3c1N[C@H](C)CC(=O)N3)CCC2
– | – | – | – | – | – | – | Not Active | inactive | COc1ccc2c(c1)N(CCC/C=C/c1cccc3c1N[C@@H](C)CC(=O)N3)CCC2
